Format in all cases: cell-based
The target of assay [1] is T1, Cannabinoid receptor 2 (Homo sapiens, UniProt P34972). The assay is described as follows: Binding affinity at human CB2 receptor expressed in CHO-K1 cells at 10 uM. Summed up:
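CHO-K1 cells stably transfected with full-length human CB1 or CB2 cDNA, cultured in DMEM/F-12 with 10% FBS and G418 or hygromycin B. Membranes (10 μg) incubated with test compound at 10 μM final and 0.6 nM [3H]CP-55,940 in 50 mM Tris pH 7.4, 154 mM NaCl, 20 mM Di-Na-EDTA, 0.02% BSA, 37 °C, 90 min. Filtration, scintillation counting; nonspecific binding (1 μM CP-55,940) subtracted; % displacement.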

Assay [2] deals with Mu-type opioid receptor (Homo sapiens, UniProt P35372). The assay is described as follows: Displacement of [3H]DAMGO from human mu opioid receptor expressed in CHO-K1 cells after 60 mins by scintillation counting. The essentials: (§1)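 Opioid receptor membranes incubated with radioligand (amounts set from saturation experiments) at 25 °C for 60 min, test compound at 300 μM to 1.7 nM in dose-response. Rapid filtration through BSA-presoaked filters, scintillation counting; nonspecific binding (10 μM DPDPE, nor-binaltorphimine or DAMGO) subtracted. IC50 = concentration for 50% inhibition of 3H-ligand binding.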
Sequence of Mu-type opioid receptor (P35372 whole entry): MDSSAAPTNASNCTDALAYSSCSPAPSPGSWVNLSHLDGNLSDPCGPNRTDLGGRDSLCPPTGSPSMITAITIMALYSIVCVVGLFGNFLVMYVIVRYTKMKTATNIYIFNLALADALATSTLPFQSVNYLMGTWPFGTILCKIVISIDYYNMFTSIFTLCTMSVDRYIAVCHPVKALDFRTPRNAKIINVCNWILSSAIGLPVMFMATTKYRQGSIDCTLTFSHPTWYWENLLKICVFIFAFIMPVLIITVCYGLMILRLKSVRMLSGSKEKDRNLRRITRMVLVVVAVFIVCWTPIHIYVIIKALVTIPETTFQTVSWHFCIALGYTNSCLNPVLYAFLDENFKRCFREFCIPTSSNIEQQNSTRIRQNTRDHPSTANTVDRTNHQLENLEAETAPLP
Background: In a radioligand displacement assay an active substance lowers the binding of a labelled ligand.

Assay [3] addresses T2, Delta-type opioid receptor (Homo sapiens, UniProt P41143). Nature of the assay: Binding affinity at human delta opioid receptor expressed in CHO-K1 cells at 10 uM. The essentials:
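Opioid membrane binding with test compound at 10 μM final; radioligand and membrane amounts set from saturation experiments. Incubation 25 °C, 60 min, then rapid filtration through BSA-presoaked filters, buffer wash and scintillation counting.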

For assay [4], the target named is T3, Cannabinoid receptor 1 (Homo sapiens, UniProt P21554). The assay is described as follows: Binding affinity at human CB1 receptor expressed in CHO-K1 cells at 10 uM.
T3 sequence (P21554 whole entry): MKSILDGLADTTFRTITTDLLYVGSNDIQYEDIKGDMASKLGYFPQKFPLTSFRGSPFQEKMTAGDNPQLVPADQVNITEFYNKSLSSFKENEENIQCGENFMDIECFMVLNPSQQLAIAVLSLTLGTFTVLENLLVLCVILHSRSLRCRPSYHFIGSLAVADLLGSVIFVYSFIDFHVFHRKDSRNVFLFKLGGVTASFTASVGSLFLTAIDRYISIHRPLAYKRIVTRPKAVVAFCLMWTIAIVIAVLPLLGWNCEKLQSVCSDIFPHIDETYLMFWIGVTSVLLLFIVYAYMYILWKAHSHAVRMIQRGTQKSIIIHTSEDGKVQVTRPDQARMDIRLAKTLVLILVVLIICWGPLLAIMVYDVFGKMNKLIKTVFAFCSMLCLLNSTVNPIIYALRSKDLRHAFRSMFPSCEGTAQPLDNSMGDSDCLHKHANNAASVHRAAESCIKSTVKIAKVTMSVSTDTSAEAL
In assay [5] the target is Kappa-type opioid receptor (Homo sapiens, UniProt P41145). Nature of the assay: Displacement of [3H]nor-Binaltorphimine from human kappa opioid receptor expressed in CHO-K1 cells after 60 mins by scintillation counting. The essentials: as §1
Sequence of Kappa-type opioid receptor (P41145 whole entry): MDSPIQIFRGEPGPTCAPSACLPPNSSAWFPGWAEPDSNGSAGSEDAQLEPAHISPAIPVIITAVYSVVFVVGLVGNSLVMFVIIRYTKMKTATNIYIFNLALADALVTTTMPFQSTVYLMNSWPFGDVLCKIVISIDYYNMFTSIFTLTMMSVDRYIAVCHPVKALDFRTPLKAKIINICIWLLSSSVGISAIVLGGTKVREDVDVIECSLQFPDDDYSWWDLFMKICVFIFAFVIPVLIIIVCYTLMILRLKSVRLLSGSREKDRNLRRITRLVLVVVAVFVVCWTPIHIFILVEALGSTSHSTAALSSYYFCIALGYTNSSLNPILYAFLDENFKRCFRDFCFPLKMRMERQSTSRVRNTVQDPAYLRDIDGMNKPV
Assay [6] concerns the target T2, Delta-type opioid receptor. The assay is described as follows: Displacement of [3H]DPDPE from human delta opioid receptor expressed in CHO-K1 cells after 60 mins by scintillation counting. The essentials:
as §1

Assay [7] deals with T3, Cannabinoid receptor 1. The assay is described as follows: Displacement of [3H]CP-55,940 from human CB1 receptor expressed in CHO-K1 cells after 90 mins by scintillation counting. Summed up: (§2)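 Membranes from CHO-K1 cells stably expressing human CB1 or CB2, 10 μg per well, with 0.6 nM [3H]CP-55,940 in 50 mM Tris pH 7.4, 154 mM NaCl, 20 mM Di-Na-EDTA, 0.02% BSA; 37 °C for 90 min. Dose-response from 300 μM to 1.7 nM.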

For assay [8], the target named is T1, Cannabinoid receptor 2. Nature of the assay: Displacement of [3H]CP-55,940 from human CB2 receptor expressed in CHO-K1 cells after 90 mins by scintillation counting. The essentials:
as §2

Here are results for nine compounds from ChEMBL document CHEMBL1811804, “Benzyl derivatives with in vitro binding affinity for human opioid and cannabinoid receptors from the fungus Eurotium repens” (J Nat Prod, 2011).

Each structure is given as a SMILES string.

By IC50 is commonly meant the point on the concentration scale where inhibition reaches its midpoint. A low value points to greater potency in that assay.

T1 sequence (P34972 whole entry): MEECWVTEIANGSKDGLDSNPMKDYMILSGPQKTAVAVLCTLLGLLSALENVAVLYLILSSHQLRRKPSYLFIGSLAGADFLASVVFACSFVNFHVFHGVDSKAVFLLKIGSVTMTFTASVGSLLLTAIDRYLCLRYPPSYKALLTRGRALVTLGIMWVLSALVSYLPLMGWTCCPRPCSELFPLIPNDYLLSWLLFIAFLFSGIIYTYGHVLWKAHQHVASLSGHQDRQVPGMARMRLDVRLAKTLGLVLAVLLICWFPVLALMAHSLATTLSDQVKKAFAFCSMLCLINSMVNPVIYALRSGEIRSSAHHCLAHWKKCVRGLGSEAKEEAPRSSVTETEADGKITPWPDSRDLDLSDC
T2 sequence (P41143 whole entry): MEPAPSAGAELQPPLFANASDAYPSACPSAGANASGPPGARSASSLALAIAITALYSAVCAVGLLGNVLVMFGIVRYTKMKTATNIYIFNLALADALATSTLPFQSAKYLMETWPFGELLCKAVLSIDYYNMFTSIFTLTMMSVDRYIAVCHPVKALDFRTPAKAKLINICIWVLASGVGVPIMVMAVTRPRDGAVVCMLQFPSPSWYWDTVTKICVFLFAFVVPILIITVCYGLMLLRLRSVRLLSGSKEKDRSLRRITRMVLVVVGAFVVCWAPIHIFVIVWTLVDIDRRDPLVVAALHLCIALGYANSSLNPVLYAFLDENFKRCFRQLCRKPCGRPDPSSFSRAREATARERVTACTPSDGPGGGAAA

As for `CCCCC/C=C/c1c(O)cc(CC=C(C)C)c(O)c1C=O` [TETRAHYDROAUROGLAUCIN], the Activity in assay [1], in assay [3] and in assay [4] was < 40% each time. The compound also came in with an IC50 in assay [2] of 7.2 µM.
As for `C=CC(C)(C)c1[nH]c2c(CC=C(C)C)cc(CC=C(C)C)cc2c1C[C@@H]1NC(=O)[C@H](C)NC1=O`, the Activity in assay [1], in assay [3] and in assay [4] was < 40% each time.
`CCCCC/C=C/c1c(O)cc(CC=C(C)C)c2c1CC(O)O2` (stereo not given) returned an IC50 in assay [5] of 32.4 µM. Besides, the Activity in assay [3] was < 40%.
On to `CCCCC/C=C/c1c(O)cc(CC=C(C)C)c(O)c1CO`, for which the Activity is < 40% in assay [1], 62.2% in assay [3] and < 40% in assay [4]. The compound also displayed an IC50 in assay [6] of 5.4 µM.
As for `Cc1c(O)cc(O)c2c1COC2=O`, the Activity in assay [1], in assay [3] and in assay [4] was < 40% each time.
With `CCC/C=C/C=C/c1c(O)cc(CC=C(C)C)c(O)c1C=O`, the Activity in assay [1], in assay [3] and in assay [4] was < 40% each time.
For the compound `C/C=C/C=C/C=C/c1c(O)cc(CC=C(C)C)c(O)c1C=O` [AUROGLAUCIN], the IC50 in assay [7] was determined as 15.2 µM; in assay [8] it was 19.9 µM. The Activity in assay [1] is 43.1%; in assay [3] it was < 40%; in assay [4] it was 62.6%.
As to `CCCCCCCc1c(O)cc(CC=C(C)C)c(O)c1C=O`, the Activity is < 40% in assay [1], 52.5% in assay [3] and < 40% in assay [4].
Consider `CCC/C=C/c1cc2c(C=O)c(O)c(CC=C(C)C)cc2o1`, for which the Activity in assay [1], in assay [3] and in assay [4] was < 40% each time.
